Results: ChEMBL document CHEMBL2021920, “Design, synthesis and biological evaluation of thiazole- and indole-based derivatives for the treatment of type II diabetes” (Eur J Med Chem, 2012)
Calls of active or inactive are those of the source. The rule behind the calls is not given here.

Key:
[1] = tested on: RAW264.7; assay: Inhibition of LPS-stimulated TNFalpha production in mouse RAW264.7 cells at […] dosed simultaneously with LPS measured 24 hrs post dose by ELISA; type: functional
Procedure, shortened: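 RAW 264.7 macrophages were seeded and grown for 24 h. Test agents were then added together with LPS, and cells were incubated for a further 24 h before TNF-α output was determined. Results are expressed as percent inhibition.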

[2] = molecular target: Fatty acid-binding protein, adipocyte (Mus musculus) (UniProt P04117); assay: Inhibition of mouse ap2 by fluorescent 1,8-anilino-8-naphthalene sulfonate assay; details: read-out: Ki(app)
Sequence of Fatty acid-binding protein, adipocyte (Mus musculus) (P04117 whole entry, looked up): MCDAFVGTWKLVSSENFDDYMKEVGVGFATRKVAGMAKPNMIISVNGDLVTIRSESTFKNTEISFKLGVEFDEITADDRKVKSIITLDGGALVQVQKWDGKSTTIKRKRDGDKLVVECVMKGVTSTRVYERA

[3] = tested on: Mus musculus; assay: Antidiabetic effect in high-fat diet fed C57BL/6J mouse obesity model assessed as reduction in plasma alanine aminotransferase level at 50 mg/kg, po dosed once daily measured after 8 weeks relative to untreated control; type: functional; details: 1344 h
Procedure, shortened: (§1)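 Obese C57BL/6J animals on a 60% fat diet were given 50 mg/kg orally each day (suspension in Tween 80/5% saline) or vehicle, n = 8 per group. After 8 weeks, heart blood was taken under anaesthesia and spun at 5,000 g for 15 min at 4 °C. Plasma glucose, TG, TC and ALT were measured on a biochemistry analyzer.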

[4] = tested on: Mus musculus; assay: Antidiabetic effect in high-fat diet fed C57BL/6J mouse obesity model assessed as reduction in plasma triglyceride level at 50 mg/kg, po dosed once daily measured after 8 weeks relative to untreated control; type: functional; details: 1344 h; procedure, shortened: as §1
[5] = tested on: Mus musculus; assay: Antidiabetic effect in high-fat diet fed C57BL/6J mouse obesity model assessed as increase in insulin sensitivity level at 50 mg/kg, po dosed once daily measured after 8 weeks by insulin tolerance test; type: functional, organism-based; design: dose 50 mg/kg
Procedure, shortened: (§2)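 Diet-induced obese C57BL/6J animals were fed a 60% fat diet for 8 weeks, then dosed orally with 50 mg/kg daily (suspension in Tween 80 and 5% saline) or vehicle, n = 8 per group. After a 12 h fast they received either an oral glucose load of 0.5 g/kg (5% glucose) or ip insulin at 2 U/Kg in saline. Blood glucose was read by glucose meter at 0, 15, 30, 60, 90 and 120 min.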

[6] = tested on: Mus musculus; assay: Antidiabetic effect in high-fat diet fed C57BL/6J mouse obesity model assessed as reduction in blood glucose at 50 mg/kg, po dosed once daily measured after 8 weeks relative to untreated control; type: functional, organism-based; design: dose 50 mg/kg; procedure, shortened: as §1
[7] = tested on: Mus musculus; assay: Antidiabetic effect in high-fat diet fed C57BL/6J mouse obesity model assessed as reduction in liver fat deposition at 50 mg/kg, po dosed once daily measured after 8 weeks by H&E staining; type: functional, organism-based; design: dose 50 mg/kg
Procedure, shortened: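 Livers came from high-fat-fed C57BL/6J animals that had 8 weeks of daily oral dosing at 50 mg/kg or vehicle. Tissue was fixed in 4% buffered formalin, embedded in paraffin or OCT, and serially sectioned. Sections were stained with H&E to assess fat deposition.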

[8] = tested on: Mus musculus; assay: Antidiabetic effect in high-fat diet fed C57BL/6J mouse obesity model assessed as improvement in glucose metabolism level at 50 mg/kg, po dosed once daily measured after 8 weeks by glucose tolerance test; type: functional, organism-based; design: dose 50 mg/kg; procedure, shortened: as §2
[9] = tested on: Mus musculus; assay: Antidiabetic effect in high-fat diet fed C57BL/6J mouse obesity model assessed as weight gain incidence at 50 mg/kg, po dosed once daily measured after 8 weeks relative to untreated control; type: functional
Procedure, shortened: (§3)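 C57BL/6J animals were kept on a 60% fat diet, or on normal food, for 8 weeks. High-fat groups were dosed orally at 50 mg/kg once daily (suspension in Tween 80/5% saline) or given vehicle, n = 8 per group. Body weight and food intake were followed over the study period.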

[10] = tested on: Mus musculus; assay: Effect on food intake in high-fat diet fed C57BL/6J mouse obesity model at 50 mg/kg, po dosed once daily measured after 8 weeks relative to untreated control; type: functional, organism-based; design: dose 50 mg/kg; procedure, shortened: as §3
[11] = tested on: Mus musculus; assay: Antidiabetic effect in high-fat diet fed C57BL/6J mouse obesity model assessed as reduction in plasma total cholesterol level at 50 mg/kg, po dosed once daily measured after 8 weeks relative to untreated control; type: functional; details: 1344 h; procedure, shortened: as §1

| SMILES | inhibition (INH) [1] [%] | other results |
| --- | --- | --- |
| Cc1ccccc1Cn1cc(/C=C/C(=O)O)c2ccccc21 |  | inhibition [1]: inactive |
| Cc1ccc2c(c1)c(/C=C/C(=O)O)cn2Cc1ccccc1F | 11.18 |  |
| O=C(O)CSCC(=O)Nc1nc(-c2ccc([N+](=O)[O-])cc2)cs1 | 43.24 |  |
| CC(C)c1ccc(Cn2cc(/C=C/C(=O)O)c3ccccc32)cc1 | 92.24 |  |
| Cc1sc(NC(=O)CCC(=O)O)nc1-c1ccccc1 | 25.23 |  |
| COc1ccc2c(c1)c(/C=C/C(=O)O)cn2Cc1ccccc1F | 86.67 |  |
| COc1ccc(-c2csc(NC(=O)CCC(=O)O)n2)cc1 |  | inhibition [1]: inactive |
| Cc1ccc(-c2csc(NC(=O)CCC(=O)O)n2)cc1 | 36.67 |  |
| Cc1c(/C=C/C(=O)O)c2ccccc2n1Cc1ccccc1F | 93.27 |  |
| O=C(O)CSCC(=O)Nc1nc(-c2ccc(Cl)cc2)cs1 | 23.45 |  |
| O=C(O)CCC(=O)Nc1nc(-c2ccc(F)c(F)c2)cs1 | 92.45 |  |
| O=C(O)Cc1cn(Cc2ccccc2)c2ccccc12 | 52.17 |  |
| O=C(O)CSCC(=O)Nc1nc(-c2ccc(C(F)(F)F)cc2)cs1 | 37.26 |  |
| Cc1ccccc1Cn1cc(CC(=O)O)c2ccccc21 | 14.29 |  |
| CCc1c(-c2ccccc2)c(-c2ccccc2)nn1-c1ccccc1-c1cccc(OCC(=O)O)c1 | 85.13 |  |
| Cc1ccc2c(c1)c(/C=C/C(=O)O)cn2Cc1cccc(F)c1 |  | inhibition [1]: inactive |
| COc1ccc2c(c1)c(/C=C/C(=O)O)cn2Cc1cccc(F)c1 |  | inhibition [1]: inactive |
| Cc1ccc(Cn2cc(/C=C/C(=O)O)c3ccccc32)cc1 | 66.56 |  |
| O=C(O)/C=C/c1cn(Cc2cccc3ccccc23)c2ccccc12 | 93.28 |  |
| Cc1c(/C=C/C(=O)O)c2ccccc2n1Cc1cccc(F)c1 |  | inhibition [1]: inactive |

| SMILES | inhibition (INH) [1] [%] | other results |
| --- | --- | --- |
| O=C(O)CCC(=O)Nc1nc(-c2ccc3ccccc3c2)cs1 | 58.75 |  |
| O=C(O)CSCC(=O)Nc1nc(-c2ccc(F)cc2)cs1 | 18.19 |  |
| O=C(O)CCC(=O)Nc1nc(-c2ccc(C(F)(F)F)cc2)cs1 | 12.15 |  |
| COc1ccc2c(c1)c(/C=C/C(=O)O)cn2Cc1ccc(F)cc1 | 94.28 |  |
| O=C(O)/C=C/c1cn(Cc2cccc(F)c2)c2ccccc12 | 36.36 |  |
| Cc1sc(NC(=O)CCC(=O)O)nc1-c1ccc(Cl)cc1 | 27.14 |  |
| O=C(O)Cc1cn(Cc2cccc(F)c2)c2ccccc12 |  | inhibition [1]: inactive |
| O=C(O)CCC(=O)Nc1nc(-c2ccccc2Cl)cs1 | 8.56 |  |
| CC(C)(C)c1ccc(Cn2cc(/C=C/C(=O)O)c3ccccc32)cc1 | 50.18 |  |
| O=C(O)CCC(=O)Nc1nc(-c2ccc(Cl)cc2Cl)cs1 | 35.15 |  |
| O=C(O)/C=C/c1cn(Cc2ccccc2)c2ccccc12 | 18.17 |  |
| O=C(O)CCC(=O)Nc1nc(-c2ccc(Cl)c(Cl)c2)cs1 | 12.38 |  |
| O=C(O)Cc1cn(Cc2ccccc2F)c2ccccc12 | 24.72 |  |
| O=C(O)CCC(=O)Nc1nc(-c2ccc(Cl)cc2)cs1 | 41.22 |  |
| N#Cc1ccc(Cn2cc(/C=C/C(=O)O)c3ccccc32)cc1 | 31.46 |  |
| O=C(O)CCC(=O)Nc1nc(-c2ccc(F)cc2)cs1 | 27.24 |  |
| O=C(O)/C=C/c1cn(Cc2ccccc2F)c2ccccc12 | 95.47 | Ki [2]: 33 nM; inhibition in vivo at 50 mg/kg [3]: 26.7%; inhibition in vivo at 50 mg/kg [4]: 27.1%; Activity [5]: Active; Activity [6]: Active; Activity [7]: Active; Activity [8]: Active; Activity [9]: 21.18%; Activity [10]: inactive; inhibition in vivo at 50 mg/kg [11]: 38.5% |
| O=C(O)/C=C/c1cn(Cc2ccc([N+](=O)[O-])cc2)c2ccccc12 | 32.34 |  |
| O=C(O)/C=C/c1cn(Cc2ccc(F)cc2)c2ccccc12 | 86.78 |  |
| O=C(O)Cc1cn(Cc2ccc(F)cc2)c2ccccc12 | 92.24 |  |
